According to ChEMBL document CHEMBL1149797, “Synthesis and in vitro antibacterial activities of novel oxazolidinones” (Eur J Med Chem, 2008):
Converted amounts (≈) assume the structure as drawn.

Key:
Bacillus pumilus = assay: Antibacterial activity against Bacillus pumilus ATCC 14884 by broth microdilution technique; type: functional
Summary of the method: (§1)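 Broth microdilution per CLSI (NCCLS) guidelines. Compounds were dissolved in DMSO with water added to give an 80% DMSO stock, then diluted 1:10 to working solutions in water or medium. They were tested at 0.125, 0.25, 0.5, 1, 2, 4, 8 and 16 (two-fold series) against the final inoculum. Each run included sterility controls and vehicle controls (plain medium; 4%, 2%, 1% DMSO). MIC was read as growth inhibition.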

Bacillus cereus = assay: Antibacterial activity against Bacillus cereus ATCC 11778 by broth microdilution technique; type: functional; summary of the method: as §1
[1] = tested on: Staphylococcus epidermidis; assay: Antibacterial activity against Staphylococcus epidermidis ATCC 155 by broth microdilution technique; type: functional; summary of the method: as §1
Streptococcus pyogenes = assay: Antibacterial activity against Streptococcus pyogenes ATCC 14289 by broth microdilution technique; type: functional; summary of the method: as §1
Enterococcus faecalis [2] = assay: Antibacterial activity against Enterococcus faecalis ATCC 35550 by broth microdilution technique; type: functional; summary of the method: as §1
Staphylococcus aureus [3] = assay: Antibacterial activity against Staphylococcus aureus ATCC 25923 by broth microdilution technique; type: functional; summary of the method: as §1
Staphylococcus aureus [4] = assay: Antibacterial activity against Staphylococcus aureus ATCC 9144 by broth microdilution technique; type: functional
Summary of the method: (§2)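 Broth microdilution per NCCLS/CLSI. Compounds dissolved in DMSO with water added to give an 80% DMSO stock. Stock diluted 1:10 in 4-8% DMSO in water or medium to make the working solution. Tested at […]. Sterility controls run with each set. Inoculum viability controls included plain medium and 4%, 2% and 1% DMSO vehicle. MIC taken as growth inhibition.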

Staphylococcus aureus [5] = assay: Antibacterial activity against linezolid-resistant Staphylococcus aureus NRS 119 with G 2576T mutation by broth microdilution technique; type: functional; summary of the method: as §2
Staphylococcus aureus [6] = assay: Antibacterial activity against Staphylococcus aureus ATCC 14154 by broth microdilution technique; type: functional; summary of the method: as §2
Staphylococcus aureus [7] = assay: Antibacterial activity against Staphylococcus aureus ATCC 29213 by broth microdilution technique; type: functional; summary of the method: as §2
Streptococcus pneumoniae = assay: Antibacterial activity against multidrug-resistant Streptococcus pneumoniae ATCC 700904 by broth microdilution technique; type: functional; summary of the method: as §2
Staphylococcus aureus [8] = assay: Antibacterial activity against linezolid-resistant Staphylococcus aureus NRS 120 with G 2576T mutation by broth microdilution technique; type: functional; summary of the method: as §2
Enterococcus faecium = assay: Antibacterial activity against vancomycin-resistant Enterococcus faecium ATCC 700221 by broth microdilution technique; type: functional; summary of the method: as §2
Enterococcus faecalis [9] = assay: Antibacterial activity against Enterococcus faecalis ATCC 14506 by broth microdilution technique; type: functional; summary of the method: as §1
Enterococcus faecalis [10] = assay: Antibacterial activity against multidrug-resistant Enterococcus faecalis ATCC 700802 by broth microdilution technique; type: functional; summary of the method: as §2
Staphylococcus aureus [11] = assay: Antibacterial activity against methicillin-resistant Staphylococcus aureus ATCC 700699 by broth microdilution technique; type: functional; summary of the method: as §2
[12] = Half life in Sprague-Dawley rat at 10 mg/kg, iv; type: ADME, organism-based; design: dose 10 mg/kg, route intravenous; details: in vivo
Summary of the method: (§3)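 The compound was given as a clear solution in PEG-400/cremophore/ethanol/propylene glycol/saline via the tail vein at 10 mg/kg. Retro-orbital blood went into heparinized tubes at intervals, and plasma was spun and analysed immediately by HPLC against spiked rat-plasma calibrators. Cmax, tmax, AUC0-∞ and t1/2 were derived.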

[13] = Cmax in Sprague-Dawley rat at 10 mg/kg, iv; type: ADME, organism-based; design: dose 10 mg/kg, route intravenous; details: in vivo
Summary of the method: as §3, with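 “Male Sprague-Dawley rats, 8-10 weeks old, fasted 18 h, with food returned 4 h post-dose and water free. The” for “The”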

[14] = Half life in Sprague-Dawley rat at 30 mg/kg, po; type: ADME, organism-based; design: dose 30 mg/kg, route oral; details: in vivo
Summary of the method: (§4)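 Male Sprague-Dawley rats, 8-10 weeks old, fasted 18 h, fed again 4 h after dosing, water ad libitum. Oral dose of 30 mg/kg as a homogeneous suspension in 0.5% w/v CMC in normal saline. Serial retro-orbital samples into heparinized tubes; plasma separated at ambient temperature and assayed at once by HPLC with calibrators in drug-free rat plasma. Cmax, tmax, AUC0-∞ and t1/2 calculated.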

[15] = Tmax in Sprague-Dawley rat at 10 mg/kg, iv; type: ADME, organism-based; design: dose 10 mg/kg, route intravenous; details: in vivo
Summary of the method: as §3, with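 “Male Sprague-Dawley rats, 8-10 weeks old, fasted 18 h, with food returned 4 h post-dose and water free. The” for “The”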

[16] = Bioavailability in Sprague-Dawley rat at 30 mg/kg, po; details: in vivo
[17] = AUC in Sprague-Dawley rat at 10 mg/kg, iv; type: ADME, organism-based; design: dose 10 mg/kg, route intravenous; details: plasma
Summary of the method: as §3, with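 “Male Sprague-Dawley rats, 8-10 weeks old, fasted 18 h, with food returned 4 h post-dose and water free. The” for “The”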

[18] = Tmax in Sprague-Dawley rat at 30 mg/kg, po; type: ADME, organism-based; design: dose 30 mg/kg, route oral; details: in vivo; summary of the method: as §4
[19] = AUC in Sprague-Dawley rat at 30 mg/kg, po; type: ADME, organism-based; design: dose 30 mg/kg, route oral; details: plasma; summary of the method: as §4
[20] = Cmax in Sprague-Dawley rat at 30 mg/kg, po; type: ADME, organism-based; design: dose 30 mg/kg, route oral; details: in vivo; summary of the method: as §4
[21] = Tmax in Sprague-Dawley rat at 25 mg/kg, po; type: ADME, organism-based; design: dose 25 mg/kg, route oral; details: in vivo

| MIC (Bacillus pumilus) [µg/mL] | MIC (Bacillus cereus) [µg/mL] | MIC [1] [µg/mL] | MIC (Streptococcus pyogenes) [µg/mL] | MIC (Enterococcus faecalis [2]) [µg/mL] | MIC (Staphylococcus aureus [3]) [µg/mL] | Structure (SMILES) | MIC (Staphylococcus aureus [5]) [µg/mL] | MIC (Staphylococcus aureus [6]) [µg/mL] | MIC (Streptococcus pneumoniae) [µg/mL] | MIC (Staphylococcus aureus [8]) [µg/mL] | MIC (Enterococcus faecium) [µg/mL] | MIC (Staphylococcus aureus [11]) [µg/mL] | further results |
| --- | --- | --- | --- | --- | --- | --- | --- | --- | --- | --- | --- | --- | --- |
| 4 (≈ 8.22 µM) | 2 (≈ 4.11 µM) | 1 (≈ 2.06 µM) | 1 (≈ 2.06 µM) | 2 (≈ 4.11 µM) | 4 (≈ 8.22 µM) | CC(=O)NC[C@H]1CN(c2ccc(N3CCN(C(=O)/C=C/c4ccc(CO)o4)CC3)c(F)c2)C(=O)O1 | – | – | – | – | – | – | – |
| 1 (≈ 2.19 µM) | 1 (≈ 2.19 µM) | 0.5 (≈ 1.1 µM) | 0.5 (≈ 1.1 µM) | 1 (≈ 2.19 µM) | 1 (≈ 2.19 µM) | CC(=O)NC[C@H]1CN(c2ccc(N3CCN(C(=O)/C=C/c4ccoc4)CC3)c(F)c2)C(=O)O1 | – | – | – | – | – | – | – |
| 0.5 (≈ 0.989 µM) | 0.25 (≈ 0.495 µM) | 1 (≈ 1.98 µM) | 0.12 (≈ 0.237 µM) | 0.5 (≈ 0.989 µM) | 2 (≈ 3.96 µM) | CC(=O)NC[C@H]1CN(c2ccc(N3CCN(C(=O)/C=C/c4c[nH]c5ccccc45)CC3)c(F)c2)C(=O)O1 | – | – | – | – | – | – | – |
| 1 (≈ 2.14 µM) | 1 (≈ 2.14 µM) | 0.5 (≈ 1.07 µM) | 0.5 (≈ 1.07 µM) | 2 (≈ 4.28 µM) | 1 (≈ 2.14 µM) | CC(=O)NC[C@H]1CN(c2ccc(N3CCN(C(=O)/C=C/c4cccnc4)CC3)c(F)c2)C(=O)O1 | – | – | – | – | – | – | – |
| > 16 | > 16 | > 16 | > 16 | > 16 | > 16 | CC(=O)NC[C@H]1CN(c2ccc(N3CCN(C(=O)/C=C/c4ccc(C(=O)O)o4)CC3)c(F)c2)C(=O)O1 | – | – | – | – | – | – | – |
| 1 (≈ 2.06 µM) | 2 (≈ 4.13 µM) | 2 (≈ 4.13 µM) | 1 (≈ 2.06 µM) | 2 (≈ 4.13 µM) | 4 (≈ 8.26 µM) | CC(=O)NC[C@H]1CN(c2ccc(N3CCN(C(=O)/C=C/c4ccc(C=O)o4)CC3)c(F)c2)C(=O)O1 | – | – | – | – | – | – | – |
| > 16 | > 16 | > 16 | > 16 | > 16 | > 16 | CC(=O)NC[C@H]1CN(c2ccc(N3CCN(C(=O)/C=C/c4ccc(C(=O)[O-])o4)CC3)c(F)c2)C(=O)O1.[Na+] | – | – | – | – | – | – | – |

| Structure (SMILES) | MIC (Bacillus pumilus) [µg/mL] | MIC (Bacillus cereus) [µg/mL] | MIC [1] [µg/mL] | MIC (Streptococcus pyogenes) [µg/mL] | MIC (Enterococcus faecalis [2]) [µg/mL] | MIC (Staphylococcus aureus [3]) [µg/mL] | MIC (Staphylococcus aureus [5]) [µg/mL] | MIC (Staphylococcus aureus [6]) [µg/mL] | MIC (Streptococcus pneumoniae) [µg/mL] | MIC (Staphylococcus aureus [8]) [µg/mL] | MIC (Enterococcus faecium) [µg/mL] | MIC (Staphylococcus aureus [11]) [µg/mL] | further results |
| --- | --- | --- | --- | --- | --- | --- | --- | --- | --- | --- | --- | --- | --- |
| CC(=O)NC[C@H]1CN(c2ccc(N3CCN(C(=O)/C=C/c4ccc([N+](=O)[O-])s4)CC3)c(F)c2)C(=O)O1 | 0.5 (≈ 0.966 µM) | 1 (≈ 1.93 µM) | ≤ 0.12 | 0.12 (≈ 0.232 µM) | 0.5 (≈ 0.966 µM) | 0.25 (≈ 0.483 µM) | 4 (≈ 7.73 µM) | 0.25 (≈ 0.483 µM) | ≤ 0.125 | 4 (≈ 7.73 µM) | 0.5 (≈ 0.966 µM) | 0.25 (≈ 0.483 µM) | MIC (Staphylococcus aureus [4]): 0.25 µg/mL (≈ 0.483 µM); MIC (Staphylococcus aureus [7]): 0.25 µg/mL (≈ 0.483 µM); MIC (Enterococcus faecalis [9]): 0.25 µg/mL (≈ 0.483 µM); MIC (Enterococcus faecalis [10]): 0.5 µg/mL (≈ 0.966 µM) |
| CC(=O)NC[C@H]1CN(c2ccc([N+]3([O-])CCN(C(=O)/C=C/c4ccc([N+](=O)[O-])o4)CC3)c(F)c2)C(=O)O1 | – | – | 0.12 (≈ 0.232 µM) | 0.12 (≈ 0.232 µM) | 1 (≈ 1.93 µM) | 0.5 (≈ 0.966 µM) | 2 (≈ 3.86 µM) | 1 (≈ 1.93 µM) | 0.25 (≈ 0.483 µM) | 2 (≈ 3.86 µM) | 0.5 (≈ 0.966 µM) | 0.5 (≈ 0.966 µM) | half-life [12]: 57 min; Cmax [13]: 9180 ng/mL; half-life [14]: 58.2 min; Tmax [15]: 0 h; bioavailability [16]: 60%; MIC (Staphylococcus aureus [7]): 1 µg/mL (≈ 1.93 µM); AUC [17]: 1030 ng·h/mL; Tmax [18]: 10.2 min; AUC [19]: 1870 ng·h/mL; MIC (Enterococcus faecalis [10]): 1 µg/mL (≈ 1.93 µM); Cmax [20]: 1210 ng/mL |
| CC(=O)NC[C@H]1CN(c2ccc(N3CCN(C(=O)CO)CC3)c(F)c2)C(=O)O1 [EPEREZOLID] | 1 (≈ 2.54 µM) | 2 (≈ 5.07 µM) | 2 (≈ 5.07 µM) | 0.5 (≈ 1.27 µM) | 2 (≈ 5.07 µM) | 2 (≈ 5.07 µM) | > 16 | 1 (≈ 2.54 µM) | 0.5 (≈ 1.27 µM) | > 16 | 1 (≈ 2.54 µM) | 1 (≈ 2.54 µM) | MIC (Staphylococcus aureus [4]): 2 µg/mL (≈ 5.07 µM); MIC (Staphylococcus aureus [7]): 2 µg/mL (≈ 5.07 µM); MIC (Enterococcus faecalis [9]): 1 µg/mL (≈ 2.54 µM); MIC (Enterococcus faecalis [10]): 1 µg/mL (≈ 2.54 µM) |
| CC(=O)NC[C@H]1CN(c2ccc(N3CCOCC3)c(F)c2)C(=O)O1 [LINEZOLID] | 0.5 (≈ 1.48 µM) | 2 (≈ 5.93 µM) | 1 (≈ 2.96 µM) | 1 (≈ 2.96 µM) | – | – | > 16 | 1 (≈ 2.96 µM) | 0.25 (≈ 0.741 µM) | > 16 | 1 (≈ 2.96 µM) | 1 (≈ 2.96 µM) | Tmax [15]: 0 h; Tmax [21]: 18.6 min |
